Source: ChEMBL document CHEMBL1156947, “Halogenated analogs of 1'-acetoxychavicol acetate, Rev-export inhibitor from Alpinia galanga, designed from mechanism of action” (Bioorg Med Chem Lett, 2010)
Converted amounts (≈) assume the structure as drawn.

How the values were obtained:
[1] = tested on: Human immunodeficiency virus 1; experiment: Inhibition of HIV1 Rev nuclear export in Saccharomyces pombe expressing GST-NLS-GFP-RevNES fused protein assessed as cellular distribution after 3 hrs by fluorescence microscopy
Summary of the method: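 Fission yeast colony grown 24 h at 37 °C in thiamine-free MM medium to induce the GST-NLS-GFP-RevNES fusion. Cells then exposed to samples in medium with 1% DMSO for 3 h at 37 °C. Fusion-protein distribution checked by fluorescence microscopy to give MIC values.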

[2] = Inhibition of HIV1 HA-tagged Rev nuclear export expressed in human HeLa cells assessed as cellular localization after 12 hrs by FITC-labelled indirect fluorescence microscopy; format: cell-based; settings: Human immunodeficiency virus 1, HeLa
Summary of the method: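 HeLa cells (1.0 × 10^5) grown on coverslips in DMEM with 10% FBS, 37 °C, 5% CO2, 24 h. Co-transfected 16 h with plasmids for HA-tagged Rev and Gag (pCRRE/ΔRev). Samples added in medium with 1% DMSO, 12 h at 37 °C. Cells fixed in 4% formaldehyde, methanol-treated, blocked with 10% FBS, then anti-HA and FITC anti-mouse IgG. Rev localization scored by fluorescence microscopy and image analysis.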

[3] = Stability assessed as compound remaining up to 180 mins in presence of in fetal bovine serum; format: ADME; settings: cattle, 3 h
Summary of the method: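 Sample (0.2 mM ethanol stock) added to RPMI1640 containing 10% FBS, held at 37 °C for 0, 30, 60 or 180 min. Mixture extracted with EtOAc, residue taken up in acetonitrile. Remaining compound measured by reversed-phase HPLC (C18, acetonitrile–water gradient, UV 220 nm), in triplicate.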

C=C[C@H](OC(C)=O)c1ccc(OC(C)=O)c(F)c1F
MIC [1]: 1.4 µM (≈ 0.378 µg/mL)
IC50 [2]: 130 nM

C=C[C@H](OC(=O)NC(C)C)c1ccc(OC(=O)NC(C)C)cc1
MIC [1]: > 50 µM
Stability [3]: Stable

C=C[C@H](OC(=O)NC)c1ccc(OC(=O)NC)cc1
MIC [1]: > 50 µM
Stability [3]: Stable

C=C[C@H](OC(=O)OCCC)c1ccc(OC(=O)OCCC)cc1
MIC [1]: 10 µM (≈ 3.22 µg/mL)
Stability [3]: Stable

C=C[C@H](OC(=O)OC(C)C)c1ccc(OC(C)=O)cc1
MIC [1]: > 50 µM

C=C[C@H](OC(=O)C(C)C)c1ccc(OC(C)=O)cc1
MIC [1]: 19 µM (≈ 4.98 µg/mL)

C=C[C@H](OC(C)=O)c1ccc(OC(C)=O)c(F)c1
MIC [1]: 1.7 µM (≈ 0.429 µg/mL)
IC50 [2]: 480 nM

C=C[C@H](OC(=O)NC(C)(C)C)c1ccc(OC(=O)NC(C)(C)C)cc1
MIC [1]: > 50 µM
Stability [3]: Stable

C=C[C@H](OC(=O)NCC)c1ccc(OC(=O)NCC)cc1
MIC [1]: > 50 µM
Stability [3]: Stable

C=C[C@H](OC(=O)CCC)c1ccc(OC(C)=O)cc1
MIC [1]: 19 µM (≈ 4.98 µg/mL)

C=C[C@H](OC(=O)OC(C)C)c1ccc(OC(=O)OC(C)C)cc1
MIC [1]: > 50 µM
Stability [3]: Stable

C=C[C@H](OC(C)=O)c1ccc(OC(C)=O)cc1 [1'-ACETOXYCHAVICOL ACETATE]
MIC [1]: 4.3 µM
IC50 [2]: 980 nM

C=C[C@H](OC(C)=O)c1ccc(OC(C)=O)c(Br)c1
MIC [1]: 1.7 µM (≈ 0.532 µg/mL)
IC50 [2]: 490 nM

C=C[C@H](OC(C)=O)c1ccc(OC(C)=O)c(Cl)c1
MIC [1]: 2.2 µM (≈ 0.591 µg/mL)
IC50 [2]: 620 nM

C=C[C@H](OC(=O)OCCC)c1ccc(OC(C)=O)cc1
MIC [1]: 26 µM (≈ 7.24 µg/mL)

C=C[C@H](OC(=O)OCC)c1ccc(OC(=O)OCC)cc1
MIC [1]: 25 µM (≈ 7.36 µg/mL)
Stability [3]: Stable

C=C[C@H](OC(=O)NCCC)c1ccc(OC(=O)NCCC)cc1
MIC [1]: > 50 µM
Stability [3]: Stable

C=C[C@H](OC(=O)OC(C)(C)C)c1ccc(OC(=O)OC(C)(C)C)cc1
MIC [1]: > 50 µM
Stability [3]: Stable

C=C[C@H](OC(=O)OC)c1ccc(OC(=O)OC)cc1
MIC [1]: 25 µM (≈ 6.66 µg/mL)
Stability [3]: Stable
